# Source: ChEMBL document CHEMBL1147740, “Synthesis and biological activity of isoxazolidinyl polycyclic aromatic hydrocarbons: potential DNA intercalators” (J Med Chem, 2006)
# Calls of active or inactive are those of the source. The rule behind the calls is not given here. *1 amine or outer side, *2 acyl side, *3 side chain or, on linkers, in order; H or OH if unused. Where a SMILES comes first, the peptide text is derived from it. Bridges are numbered along the chain shown (N, C = ends). Roman numbers before positions name the chains, in order. [ ]: non-standard residue; d: D form. Actinocin(1to9) = Cc1c2oc3c(C)ccc(C(=O)[*:2])c3nc-2c(C(=O)[*:1])c(N)c1=O; NMeV = CN[C@H](C(=O)O)C(C)C; Sar = CNCC(=O)O
# Key:
# [1] = system: Human alphaherpesvirus 1; experiment: Antiviral activity against Herpes simplex virus 1 KOS strain in HEL cells; type: functional, Human herpesvirus 1 strain KOS; settings: Human alphaherpesvirus 1, KOS
# How it was run: (§1)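 Minimum inhibitory concentration (µg/mL) needed to reduce virus-induced cytopathogenicity by 50%; HSV strains in HEL cells, Punta Toro virus in Vero cells.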
# [2] = system: Vaccinia virus; experiment: Antiviral activity against Vaccinia virus in HEL cells; type: functional; settings: Orthopoxvirus vaccinia
# How it was run: (§2)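 Virus infection of HEL cell cultures. The endpoint is the minimum inhibitory concentration (µg/mL) that reduces virus-induced cytopathogenicity by 50%.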
# [3] = system: Vesicular stomatitis virus; experiment: Antiviral activity against Vesicular stomatitis virus in HEL cells; type: functional; how it was run: as §2
# [4] = system: HEL; experiment: Antiviral activity against HEL cells; type: functional, Homo sapiens
# How it was run: (§3)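 Cytotoxicity scored as the concentration giving a microscopically detectable alteration of normal cell morphology in HEL, HeLa or Vero cells.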
# [5] = system: Human alphaherpesvirus 1; experiment: Antiviral activity against herpes simplex virus 1 TK- KOS ACVr strain in HEL cells; type: functional; how it was run: as §1
# [6] = system: Human alphaherpesvirus 2; experiment: Antiviral activity against Herpes simplex virus 2 G strain in HEL cells; type: functional; settings: Human alphaherpesvirus 2, G; how it was run: as §1
# [7] = system: Vesicular stomatitis virus; experiment: Antiviral activity against Vesicular stomatitis virus in HeLa cells; type: functional
# How it was run: (§4)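 Virus infection of HeLa cell cultures. The endpoint is the minimum inhibitory concentration (µg/mL) that reduces virus-induced cytopathogenicity by 50%.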
# [8] = system: Sindbis virus; experiment: Antiviral activity against Sindbis virus in vero cells; type: functional
# How it was run: (§5)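 Virus infection of Vero cell cultures. The endpoint is the minimum inhibitory concentration (µg/mL) that reduces virus-induced cytopathogenicity by 50%.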
# [9] = system: Human respirovirus 3; experiment: Antiviral activity against Parainfluenza-3 virus in vero cells; type: functional; how it was run: as §5
# [10] = system: Coxsackievirus B4; experiment: Antiviral activity against Coxsackie virus B4 in vero cells; type: functional; settings: Enterovirus B; how it was run: as §5
# [11] = system: Punta Toro virus; experiment: Antiviral activity against Punta Toro virus in vero cells; type: functional; how it was run: as §1
# [12] = system: Respiratory syncytial virus; experiment: Antiviral activity against Respiratory syncytial virus in HeLa cells; type: functional; settings: human respiratory syncytial virus; how it was run: as §4
# [13] = system: Mammalian orthoreovirus 1; experiment: Antiviral activity against Reovirus 1 in vero cells; type: functional; how it was run: as §5
# [14] = system: HeLa; experiment: Antiviral activity against HeLa cells; type: functional, Homo sapiens; how it was run: as §3
# [15] = system: Coxsackievirus B4; experiment: Antiviral activity against Coxsackie virus B4 in HeLa cells; type: functional; settings: Enterovirus B; how it was run: as §4
# [16] = system: Vero; experiment: Antiviral activity against vero cells; type: functional, Chlorocebus sabaeus; how it was run: as §3
# [17] = system: THP-1; experiment: Cytotoxicity against THP1 Leukemia cells by MTS assay; type: functional, cell-based, Homo sapiens
# How it was run: (§6)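 MTS tetrazolium reduction assay; cells grown under optimal culture conditions for 20 h with compound at 10 to 500 µM or without it; MTS reagent then added for 1 h at 37 °C, humidified 5% CO2; absorbance read at 490 nm. Triplicate. IC50 is the concentration giving 50% reduction of absorbance.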
# [18] = system: U-937; experiment: Cytotoxicity against U937 Lymphoma cells by MTS assay; type: functional, cell-based, Homo sapiens; how it was run: as §6
# [19] = system: MOLT-3; experiment: Cytotoxicity against MOLT3 Leukemia cells by MTS assay; type: functional, cell-based, Homo sapiens; how it was run: as §6
# [20] = system: Vero; experiment: Cytotoxicity against normal vero kidney cells by MTS assay; type: functional, cell-based, Chlorocebus sabaeus; how it was run: as §6
# [21] = system: MOLT-3; experiment: Potentiation of fas-mediated apoptosis in MOLT3 cells; type: functional, cell-based; settings: Homo sapiens
# How it was run: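 MOLT-3 cells given anti-fas antibody (CH11) at 25, 50 or 100 ng/mL, alone or immediately after compound at 25 or 50 µM. Cultured 20 h, stained with acridine orange, and apoptosis scored by fluorescence microscopy.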
# [22] = system: MOLT-3; experiment: Cytotoxicity against MOLT3 Leukemia cells after 24 hrs of treatment; type: functional, cell-based; settings: Homo sapiens, MOLT-3, 24 h
# How it was run: (§7)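 Trypan blue exclusion; cells exposed under optimal culture conditions to new compounds at 10 to 500 µM (actinomycin D 1 to 200 µM) or control medium for the stated time. CC50 is the concentration causing 50% toxicity by trypan blue.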
# [23] = system: MOLT-3; experiment: Cytotoxicity against MOLT3 Leukemia cells after 72 hrs of treatment; type: functional, cell-based; settings: Homo sapiens, MOLT-3, 72 h; how it was run: as §7
# [24] = system: MOLT-3; experiment: Cytotoxicity against MOLT3 Leukemia cells after 48 hrs of treatment; type: functional, cell-based; settings: Homo sapiens, MOLT-3, 48 h; how it was run: as §7
# [25] = Homo sapiens, HEL, read-out: MCC
# [26] = Human alphaherpesvirus 1, TK- KOS ACVr, read-out: MIC50
# [27] = Punta Toro virus, read-out: MIC50
# [28] = Homo sapiens, HeLa, read-out: MCC
# [29] = Chlorocebus sabaeus, Vero, read-out: MCC
smiles,measurement,setting,value
Nc1nc2c(ncn2COCCO)c(=O)[nH]1 [ACYCLOVIR],MIC50,[1],0.384 µg/mL
same,MIC50,[2],> 400 µg/mL
same,MIC50,[3],> 400 µg/mL
same,MCC,[4]; [25],> 400 µg/mL
same,MIC50,[5]; [26],48 µg/mL
same,MIC50,[6],0.384 µg/mL
O=c1[nH]c(=O)n([C@H]2C[C@H](O)[C@@H](CO)O2)cc1/C=C/Br [BRIVUDINE],MIC50,[1],0.128 µg/mL
same,MIC50,[2],48 µg/mL
same,MIC50,[3],> 400 µg/mL
same,MIC50,[7],> 400 µg/mL
same,MIC50,[8],> 400 µg/mL
same,MIC50,[9],> 400 µg/mL
same,MIC50,[10],> 400 µg/mL
same,MIC50,[11]; [27],> 400 µg/mL
same,MIC50,[12],> 400 µg/mL
same,MIC50,[13],> 400 µg/mL
same,MCC,[14]; [28],> 400 µg/mL
same,MCC,[4]; [25],> 400 µg/mL
same,MIC50,[15],> 400 µg/mL
same,MIC50,[5]; [26],> 400 µg/mL
same,MCC,[16]; [29],> 400 µg/mL
same,MIC50,[6],240 µg/mL
CN1O[C@H](CO)C[C@@H]1c1cc2ccccc2c2ccccc12 (relative stereo),IC50,[17]; thp-1,148 µM
same,IC50,[18]; u-937,154 µM
same,MIC50,[11],9.6 µg/mL
same,MCC,[14],80 µg/mL
same,MCC,[4],400 µg/mL
same,IC50,[19]; molt-3,128 µM
same,IC50,[20]; vero,231 µM
same,MIC50,[5],>80 µg/mL
same,MCC,[16],80 µg/mL
OC[C@H]1C[C@H](c2c3ccccc3cc3ccccc23)N(Cc2ccccc2)O1 (racemic),IC50,"[19]; Homo sapiens, MOLT-3",> 500 µM
OC[C@@H]1C[C@H](c2c3ccccc3cc3ccccc23)N(Cc2ccccc2)O1 (racemic),IC50,"[19]; Homo sapiens, MOLT-3",> 500 µM
Nc1ncnc2c1ncn2C[C@H](O)CO [(S)-DHPA],MIC50,[7],> 400 µg/mL
same,MIC50,[8],> 400 µg/mL
same,MIC50,[9],400 µg/mL
same,MIC50,[10],> 400 µg/mL
same,MIC50,[11]; [27],> 400 µg/mL
same,MIC50,[12],> 400 µg/mL
same,MIC50,[13],240 µg/mL
same,MCC,[14]; [28],> 400 µg/mL
same,MIC50,[15],> 400 µg/mL
same,MCC,[16]; [29],> 400 µg/mL
OC[C@@H]1C[C@H](c2cc3ccccc3c3ccccc23)N(Cc2ccccc2)O1 (racemic),IC50,"[17]; Homo sapiens, THP-1",50 µM
same,IC50,"[18]; Homo sapiens, U-937",54 µM
same,Activity,[21],Active
same,AC50,[22],69 µM
same,CC50,[22],73 µM
same,IC50,"[19]; Homo sapiens, MOLT-3",78 µM
same,IC50,"[20]; Chlorocebus sabaeus, Vero",63 µM
CN1O[C@H](CO)C[C@@H]1c1c2ccccc2cc2ccccc12 (relative stereo),IC50,"[19]; Homo sapiens, MOLT-3",> 500 µM
NC(=O)c1ncn([C@@H]2O[C@H](CO)[C@@H](O)[C@H]2O)n1 [RIBAVIRIN],MIC50,[1],240 µg/mL
same,MIC50,[2],80 µg/mL
same,MIC50,[3],240 µg/mL
same,MIC50,[7],16 µg/mL
same,MIC50,[8],> 400 µg/mL
same,MIC50,[9],48 µg/mL
same,MIC50,[10],> 400 µg/mL
same,MIC50,[11]; [27],80 µg/mL
same,MIC50,[12],9.6 µg/mL
same,MIC50,[13],16 µg/mL
same,MCC,[14]; [28],> 400 µg/mL
same,MCC,[4]; [25],> 400 µg/mL
same,MIC50,[15],9.6 µg/mL
same,MIC50,[5]; [26],> 400 µg/mL
same,MCC,[16]; [29],> 400 µg/mL
same,MIC50,[6],> 400 µg/mL
CN1O[C@H](CO)C[C@@H]1c1cc2ccccc2c2ccccc12 (racemic),MIC50,[1],> 80 µg/mL
same,MIC50,[2],> 80 µg/mL
same,MIC50,[3],> 80 µg/mL
same,MIC50,[7],> 16 µg/mL
same,IC50,"[17]; Homo sapiens, THP-1",169 µM
same,IC50,"[18]; Homo sapiens, U-937",153 µM
same,MIC50,[8],> 16 µg/mL
same,MIC50,[9],> 16 µg/mL
same,MIC50,[10],> 16 µg/mL
same,MIC50,[11]; [27],9.6 µg/mL
same,MIC50,[12],> 16 µg/mL
same,MIC50,[13],> 16 µg/mL
same,MCC,[14]; [28],80 µg/mL
same,MCC,[4]; [25],400 µg/mL
same,IC50,"[19]; Homo sapiens, MOLT-3",125 µM
same,MIC50,[15],> 16 µg/mL
same,IC50,"[20]; Chlorocebus sabaeus, Vero",246 µM
same,MIC50,[5]; [26],48 µg/mL
same,MCC,[16]; [29],80 µg/mL
same,MIC50,[6],> 80 µg/mL
"Cc1c2oc3c(C)ccc(C(=O)N[C@@H]4C(=O)N[C@H](C(C)C)C(=O)N5CCC[C@H]5C(=O)N(C)CC(=O)N(C)[C@@H](C(C)C)C(=O)O[C@@H]4C)c3nc-2c(C(=O)N[C@@H]2C(=O)N[C@H](C(C)C)C(=O)N3CCC[C@H]3C(=O)N(C)CC(=O)N(C)[C@@H](C(C)C)C(=O)O[C@@H]2C)c(N)c1=O [DACTINOMYCIN] (I: T[dV]P[Sar][NMeV] / II: T[dV]P[Sar][NMeV]; ester I:1-I:C, II:1-II:C; linker I:N-II:N via Actinocin(1to9))",IC50,"[18]; Homo sapiens, U-937",< 1 µM
same,IC50,"[19]; Homo sapiens, MOLT-3",< 1 µM
OC[C@@H]1C[C@H](c2ccc3ccc4cccc5ccc2c3c45)N(Cc2ccccc2)O1 (racemic),IC50,"[17]; Homo sapiens, THP-1",192 µM
same,IC50,"[18]; Homo sapiens, U-937",193 µM
same,AC50,[22],> 500 µM
same,CC50,[22],> 500 µM
same,IC50,"[19]; Homo sapiens, MOLT-3",127 µM
same,AC50,[23],67 µM
same,CC50,[23],58 µM
same,IC50,"[20]; Chlorocebus sabaeus, Vero",301 µM
same,AC50,[24],97 µM
same,CC50,[24],97 µM
Nc1nc2c(ncn2COC(CO)CO)c(=O)[nH]1 [GANCICLOVIR],MIC50,[1],0.096 µg/mL
same,MIC50,[2],> 100 µg/mL
same,MIC50,[3],> 100 µg/mL
same,MCC,[4]; [25],> 100 µg/mL
same,MIC50,[5]; [26],0.48 µg/mL
same,MIC50,[6],0.032 µg/mL
CN1O[C@H](CO)C[C@@H]1c1ccc2ccc3cccc4ccc1c2c34 (racemic),IC50,"[17]; Homo sapiens, THP-1",107 µM
same,IC50,"[18]; Homo sapiens, U-937",111 µM
same,AC50,[22],118 µM
same,CC50,[22],278 µM
same,IC50,"[19]; Homo sapiens, MOLT-3",112 µM
same,AC50,[23],67 µM
same,CC50,[23],133 µM
same,IC50,"[20]; Chlorocebus sabaeus, Vero",159 µM
same,AC50,[24],71 µM
same,CC50,[24],168 µM
CN1O[C@@H](CO)C[C@@H]1c1c2ccccc2cc2ccccc12 (racemic),IC50,"[19]; Homo sapiens, MOLT-3",> 500 µM
